Bioassay records (PubChem)
Rce1 inh: yeast Rce1p protease inhibitors, primary screen, biochemical, fluorescence, cell-free homogeneous. AID 2563, 2010. 290,000 tested, 0.27% active. CAAX prenyl protease 2 (Saccharomyces cerevisiae (strain ATCC 204508 / S288c)), Q03530. calls only. yeast membranes, quenched prenylated peptide cleavage fluorescence;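 active = fall in fluorescence gain of 50% or more versus controls, with final raw signal at or below 3038400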
Target sequence (Q03530 whole entry, looked up): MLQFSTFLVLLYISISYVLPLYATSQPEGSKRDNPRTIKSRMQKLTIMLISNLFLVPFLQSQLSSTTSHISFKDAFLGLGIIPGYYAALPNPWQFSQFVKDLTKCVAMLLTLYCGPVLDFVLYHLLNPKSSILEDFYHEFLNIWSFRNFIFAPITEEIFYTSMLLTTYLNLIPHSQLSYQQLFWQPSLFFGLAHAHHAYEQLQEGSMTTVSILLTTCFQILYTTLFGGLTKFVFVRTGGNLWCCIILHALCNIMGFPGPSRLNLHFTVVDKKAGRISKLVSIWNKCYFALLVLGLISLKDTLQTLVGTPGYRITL
T cell modulator: modulators of CD8 T cell-vesicle binding, primary screen, mouse 2C CD8+ T cells, flow cytometry | 2C CD8+ T cell-vesicle binding; active compounds read low | response (vesicle binding), % at 7 µM | 330,000 tested, 0.068% active;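 active = response, share of CD8 T cells binding vesicles, and their 90th percentile fluorescence all below set limits, cut at about 80% in these data, passing the limit was not always enough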;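 note: values below 100% mean blocked vesicle binding to the CD8+ T cells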
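incubation = binding step 1.5 h, 37 °C, antibody labelling 20 min, ice | test system = 2C mouse CD8+ T cells | read-out basis = percent CD8+ FL2 mean versus row control | controls = Peptide-free naked vesicles (low) and QL9 vesicles with 0.7% DMSO vehicle (high) | detection = flow cytometry of vesicle-bound cells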
beta cell repl: inducers of MIN6 beta-cell proliferation, primary screen, ATP luminescence, uHTS | MIN6 cells proliferation, ATPlite luminescence, 48 h; cells starved in 0.2% serum; 100% = growth in 10% serum | proliferation, % at 10 µM | 330,000 tested, 0.29% active | AID 2380, 2010;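 active = compounds whose signal lies at least 3.5 SD above the mean of all wells on their plate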
V-ATPase pHluor: regulators of yeast V-ATPase proton pumping, primary screen, pHLuorin cytosolic pH fluorescence. S. cerevisiae. 350,000 tested, 0.37% active. response, % at 10 µM. AID 504577, 2011; in the data active = response mostly above about 7.3%, no sharp cut-off; inactive = mostly below about 5.4%; note: actives read high
Yeast superoxide: reduction of superoxide in aged yeast, primary screen, HTS. S. cerevisiae aged cells, superoxide DHE fluorescence; active compounds read low. superoxide response (% of plate mean), % at 10 µM. 330,000 tested, 0.18% active. AID 2690, 2010;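 active = superoxide response under a set limit, about three screen SD below normal, cut at about 65% in these data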;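 note: yeast aged for seven days with compound at 30 °C before DHE staining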
proKLK7 act: proKLK7 zymogen activators, primary screen, biochemical, fluorescence intensity | Kallikrein-7 (Homo sapiens), P49862 | purified proKLK7, EDANS-DABCYL substrate fluorescence; 100% is mature enzyme control, 0% vehicle | activation, % at 7 µM | 370,000 tested, 0.9% active | AID 652039, 2013;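 active = activation above the mean of all tested compounds plus 3 SD, computed per campaign excluding outliers beyond control limits, cut at about 13% in these data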
Target sequence (P49862 whole entry, looked up): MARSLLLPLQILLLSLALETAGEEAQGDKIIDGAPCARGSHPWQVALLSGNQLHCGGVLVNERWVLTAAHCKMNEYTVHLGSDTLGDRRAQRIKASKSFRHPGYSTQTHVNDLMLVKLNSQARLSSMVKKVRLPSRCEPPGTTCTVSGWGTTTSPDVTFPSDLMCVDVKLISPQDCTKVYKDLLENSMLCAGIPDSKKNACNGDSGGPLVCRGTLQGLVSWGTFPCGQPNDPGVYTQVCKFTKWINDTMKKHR
Large screens that a line does not name were inactive. A selection: hits, their analogues and other compounds. The true share with any hit is near 1.9%.

CCN1c2cccc3cccc(c23)S1(=O)=O	none
CC(C)c1[nH]nc2c1C(c1ccccc1)NC2=O (configuration not stated)	none (no result: Rce1 inh, T cell modulator, beta cell repl, V-ATPase pHluor, Yeast superoxide)
Cc1cc(N2CCN(C(=O)OC(C)(C)C)C[C@H]2C)ccc1N1CCN(Cc2ccccc2)[C@@H](C)C1	none (no result: Rce1 inh, T cell modulator, beta cell repl, V-ATPase pHluor, Yeast superoxide)
CCN(CC)C(=O)CC[C@H]1CC[C@]2(CCCN(S(C)(=O)=O)C2)O1	none (no result: Rce1 inh, T cell modulator, beta cell repl, V-ATPase pHluor, Yeast superoxide)
CCCOc1ccc(N2C(=O)CC(N(C(=O)c3ccco3)c3ccc(OCCC)cc3)C2=O)cc1 (configuration not stated)	T cell modulator 0.0 (no result: Rce1 inh)
CC[n+]1c(/C=C/c2c[nH]c3ccccc23)ccc2cc(C)ccc21	V-ATPase pHluor 8.2 (no result: Rce1 inh, T cell modulator, Yeast superoxide)
N#Cc1c(C(F)(F)F)cc(-c2ccc(Cl)cc2)[nH]c1=O	proKLK7 act 21
CC(C)(C)c1cc(O)c(C(C)(C)C)cc1O	Yeast superoxide 52 (no result: V-ATPase pHluor, proKLK7 act)
C=CCNC(=O)C1CC(=O)N(c2ccc(OCC(=O)Nc3ccc(C)cc3)cc2)C1 (configuration not stated)	none
Cc1ccc(/C=N/NC(=O)c2nnn(-c3nonc3N)c2C(C)C)o1	Rce1 inh active
Cc1cccc(NS(=O)(=O)c2ccc(C)c(C(=O)OCC(=O)Nc3cc(C)on3)c2)c1	Rce1 inh active
O=C(COC(=O)c1ccccc1Nc1ccccc1)NCc1ccccc1	none
Cc1ccc(NS(=O)(=O)c2ccc(NC(=O)N3CCCCC3)cc2)cc1	Rce1 inh active
CC(=O)Oc1ccc(C(=O)Nc2ccc(S(=O)(=O)NCC3CCCO3)cc2)cc1 (configuration not stated)	Rce1 inh active
N#Cc1cc(N)c(Nc2ccccc2)cc1C#N	none
N#Cc1c(OCC(=O)c2ccccc2)nc2c(c1-c1ccco1)CCc1ccccc1-2	Rce1 inh active
Nc1nonc1-n1nnc(C(=O)N/N=C/c2cccc(Cl)c2)c1CSc1ccc(Cl)cc1	Rce1 inh active
COc1cccc(/C=N/NC(=S)NCc2ccco2)c1OC	none
CCC(C)NC(=O)CSC1=Nc2ccccc2C2=NC(CC(=O)NCc3ccc(F)cc3)C(=O)N12 (configuration not stated)	Rce1 inh active
COCCNS(=O)(=O)c1ccc(C2CNC(=O)C2)cc1 (configuration not stated)	none
NC(=O)CSC1=Nc2ccccc2C2=NC(c3ccccc3)C(=O)N12 (configuration not stated)	Rce1 inh active
COc1ccc(-c2cn3ccccc3n2)cc1[N+](=O)[O-]	Rce1 inh active
O=C(CC1CCCC1)N1CCN(S(=O)(=O)c2ccccc2)CC1	V-ATPase pHluor 668 (no result: Rce1 inh)
CC(C)(CNC(=O)c1cc2c(s1)CCCC2)N1CCOCC1	T cell modulator 68
C=CCN1C(=O)C(Cc2ccc(Br)cc2)S/C1=N\N=C\c1ccco1 (configuration not stated)	none
C=CCOC(=O)C(CO)NC(=O)CCCC(=O)O (configuration not stated)	none (no result: Rce1 inh, T cell modulator, beta cell repl, V-ATPase pHluor, Yeast superoxide)
CC1(c2ccc(OCC#N)cc2)C=C(c2ccc(OCC#N)cc2)n2nc(C(F)(F)F)nc2N1 (configuration not stated)	Rce1 inh active
OCCN(CCO)c1ccc2ccccc2c1	Rce1 inh active
CCn1cc(S(=O)(=O)c2ccc(OC)cc2)c(=O)c2cc(F)c(N3CCN(C)CC3)cc21	Rce1 inh active
Cn1c(=O)c2cc(S(=O)(=O)NCCC(=O)NCCc3ccc(Cl)cc3)ccc2n(C)c1=O	V-ATPase pHluor 22
Cc1ccc(-c2cc(C(=O)N3CCN(c4ccc(F)cc4)CC3)c3ccccc3n2)o1	none
Cc1ccc(N(C)S(=O)(=O)c2cccc(C(=O)NCCCN3CCCC3=O)c2)cc1	none (no result: Rce1 inh)
C[C@H](O)[C@H](O)[C@H]1CNc2nc(N)[nH]c(=O)c2N1	none
CC(C)(C)c1cc(C(=O)N2CCc3ccccc32)ccn1	V-ATPase pHluor 17
C=CCC1(CC=C)CCCN1C(=O)C1CCC(=O)N(CCc2ccc(OC)cc2)C1 (configuration not stated)	none
Cc1ccc(S(=O)(=O)CC(=O)N2CCN(c3ccccc3F)CC2)cc1	Rce1 inh active
C=CCN1C(=O)C(Cc2ccc(F)cc2)S/C1=N/N=C/c1ccco1 (configuration not stated)	T cell modulator 0.0
O=C(CC1(O)C(=O)N(C/C=C/c2ccccc2)c2ccccc21)c1ccccn1 (configuration not stated)	Rce1 inh active
COc1ccc(-c2cc(C(=O)N3CCN(c4ccccc4)CC3)c3ccccc3n2)cc1	Rce1 inh active
COc1cccc(CN2CCN(S(=O)(=O)c3ccc(Cl)s3)CC2)c1	T cell modulator 0.0
COc1ccc(-c2nnc(SCC(=O)N/N=C(\C)c3ccc(-c4ccccc4)cc3)n2-c2ccc(C)cc2)cc1	none (no result: Rce1 inh, T cell modulator, beta cell repl, V-ATPase pHluor, Yeast superoxide)
O=S(=O)(CCNCCc1ccccc1)NC1CCCCC1	none (no result: Rce1 inh, T cell modulator, beta cell repl, Yeast superoxide)
CN(Cc1ccco1)S(=O)(=O)c1ccc(CN2C(=O)c3cccnc3C2=O)s1	V-ATPase pHluor 13.3
CC1CCC2(CC1)NC(=O)N(CC(=O)N1c3ccccc3CC1C)C2=O (configuration not stated)	none (no result: Rce1 inh)
O=C(COC(=O)COc1ccccc1Cl)Nc1ccccc1OC(F)F	none
CCN(CC)C(=O)CSC1=Nc2ccccc2C2=NC(c3ccccc3)C(=O)N12 (configuration not stated)	none
CCCN(Cc1nnc(-c2ccccc2Cl)o1)C(=O)COc1ccc(Cl)cc1	none (no result: Rce1 inh)
Cc1ccsc1/C=N/NC(=O)CNC(=O)c1ccco1	none
O=C1CC(N2CCC(Cc3ccccc3)CC2)C(=O)N1CCc1ccccc1 (configuration not stated)	V-ATPase pHluor 10
Cc1cc(C)c2nc(NC(=O)C3CSC4(C)CCC(=O)N34)sc2c1 (configuration not stated)	none (no result: Rce1 inh)
COc1ccccc1C1=NN(C2=NN=C(N)Cc3ncnn32)C(O)(C(F)(F)F)C1 (configuration not stated)	Rce1 inh active
